We go through 28 molecules from paper PMC9233738 (Bioorganic & medicinal chemistry, 2022).

≈ marks a conversion by molar mass, not a printed value. Entries after “also recorded” stand apart in the source; their conditions may differ. Like-named read-outs stand apart in the source and are kept apart here.

A short description of series [1]: Aqueous solubility at pH 2.0, in-house HPLC assay. Type of series: physicochemical.
Series [2] can be described thus: Aqueous solubility, Biomek FX with pION μSOL evolution software. Type of series: physicochemical. The conditions noted are these: for solubility: pH 6.5.
Series [3] concerns HepG2 human hepatoma cells. The series is described as follows: Cytotoxicity, HepG2 cells, MTS cell proliferation assay. The conditions noted are these: for Selectivity: SI = EC50(HepG2)/EC50(Dd2); for EC50: read-out: HepG2 EC50. Type of series: cell-based. In short, it runs like this:
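HepG2 human hepatoma cells were seeded at 2,500 cells/well and pre-incubated for 24 h. Serial dilutions of test compound (0–40 μM range) were then added, followed by a further 48 h incubation.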
For orientation: Tetrazolium assays rely on reduction of a dye to a coloured formazan, in cell work by metabolically active cells.

Series [4] relates to chloroquine-resistant Dd2 strain. The experiment in a line: Antiplasmodial activity against chloroquine-resistant Dd2 strain. Type of series: cell-based, Plasmodium falciparum. The conditions noted are these: for antimalarial activity / potency (in words): qualitative statement.

The term solubility denotes the dissolved amount per volume that the medium holds. As for `O=C1CC2(CCN(Cc3ccccc3)CC2)Oc2c1ccc1ccccc21` [Compound 2c, 1’-Benzylspiro[benzo[h]chromene-2,4’-piperidin]-4(3H)-one], the solubility in series [1] (aqueous medium at pH 2.0, pH 2) is not below 80 µM; in series [2] (aqueous medium), 40 to 80 µM (≈ 14.3 to 28.6 µg/mL). On to `O[C@H](CN1CCC2(CC1)C[C@@H](O)c1ccc3ccccc3c1O2)c1ccc(F)c(F)c1` [Compound 3mb], for which the Selectivity in series [3] is on record as less than 7. Consider `OC1CC2(CCN(Cc3ccccc3)CC2)Oc2c1ccc1ccccc21` (stereo not shown) [Compound 3c, 1’-Benzyl-3,4-dihydrospiro[benzo[h]chromene-2,4’-piperidin]-4-ol], for which the solubility in series [1] (aqueous medium at pH 2.0, pH 2) was in the range of 40 to 80 µM (≈ 14.4 to 28.8 µg/mL); in series [2] (aqueous medium), 40 to 80 µM (≈ 14.4 to 28.8 µg/mL). A word on the EC50: it is the concentration giving half of the maximal effect. `CCN1CCC[C@@]2(CC(O)c3ccc4ccccc4c3O2)C1` (stereo partly drawn) [Compound 11a, (2R)-1’-Ethyl-3,4-dihydrospiro[benzo[h]chromene-2,3’-piperidin]-4-ol]: the EC50 in series [3] (Homo sapiens, HepG2, 48 h) was more than 20 µM. In series [3], the Selectivity is on record as more than 28.8.

In the case of `OC(CN1CCC2(CC1)CC(O)c1ccc3ccccc3c1O2)c1ccc(F)c(F)c1` (stereo not shown) [Compound 1], the EC50 in series [3] (Homo sapiens, HepG2, 48 h) was more than 20 µM. The Selectivity in series [3] was more than 53.3. For `O=C1CC2(CCN(C(=O)Cc3ccc(F)c(F)c3)CC2)Oc2c1ccc1ccccc21` [Compound 2l, 1’-(2-(3,4-Difluorophenyl)acetyl)spiro[benzo[h]chromene-2,4’-piperidin]-4(3H)-one], in series [4], the “antimalarial activity / potency (in words)” value is recorded as “completely lost”.

For the molecule `c1ccc(CN2CCC3(CCc4ccc5ccccc5c4O3)CC2)cc1` [Compound 5c, 1’-Benzyl-3,4-dihydrospiro[benzo[h]chromene-2,4’-piperidine]], the solubility in series [1] (aqueous medium at pH 2.0, pH 2) was in the range of 20 to 40 µM (≈ 6.87 to 13.7 µg/mL). With `O=C(Cc1ccc(F)c(F)c1)N1CCC2(CC1)CC(O)c1ccc3ccccc3c1O2` (stereo not shown) [Compound 3l, 2-(3,4-Difluorophenyl)-1-(4-hydroxy-3,4-dihydrospiro[benzo[h]chromene-2,4’-piperidin]-1’yl)ethanone], the “antimalarial activity / potency (in words)” value in series [4] was “lacked antimalarial activity; also recorded: completely lost”. `OC(CN1CCC2(CCc3ccc4ccccc4c3O2)CC1)c1ccc(F)c(F)c1` (stereo not shown) [Compound 5i, 1-(3,4-Difluorophenyl)-2-(3,4-dihydrospiro[benzo[h]chromene-2,4’-piperidin]-1’-yl)ethanol] registered a solubility in series [1] (aqueous solution, pH 2) of 40 to 80 µM (≈ 16.4 to 32.8 µg/mL). For the molecule `O[C@H](CN1CCC2(CC1)C[C@H](O)c1ccc3ccccc3c1O2)c1ccc(F)c(F)c1` [Compound 3md, (S)-1’-((S)-2-(3,4-Difluorophenyl)-2-hydroxyethyl)-3,4-dihydrospiro[benzo[h]chromene-2,4’-piperidin]-4-ol], the EC50 in series [3] (Homo sapiens, HepG2, 48 h) is more than 20 µM. In addition, the Selectivity in series [3] is reported as more than 11. Take `O[C@@H](CN1CCC2(CC1)C[C@H](O)c1ccc3ccccc3c1O2)c1ccc(F)c(F)c1` [Compound 3mc, (S)-1’-((R)-2-(3,4-Difluorophenyl)-2-hydroxyethyl)-3,4-dihydrospiro[benzo[h]chromene-2,4’-piperidin]-4-ol]: the concentration for a half-maximal effect (EC50) in series [3] (Homo sapiens, HepG2, 48 h) is more than 20 µM. In addition, in series [3], the Selectivity is more than 15. As to `Fc1ccc(CCN2CCC3(CCc4ccc5ccccc5c4O3)CC2)cc1F` [Compound 5h, 1’-(3,4-Difluorophenethyl)-3,4-dihydrospiro[benzo[h]chromene-2,4’-piperidine]], the solubility in series [1] (aqueous solution, pH 2) fell in the range of 20 to 40 µM (≈ 7.87 to 15.7 µg/mL). In series [3], `O=C1C[C@@]2(CCCN(CCc3ccc(F)c(F)c3)C2)Oc2c1ccc1ccccc21` [Compound 10c, (R)-1’-(3,4-Difluorophenethyl)spiro[benzo[h]chromene-2,3’-piperidin]-4(3H)-one] showed a Selectivity of more than 30. With `OC1CC2(CCN(CCCc3ccccc3)CC2)Oc2c1ccc1ccccc21` (stereo not shown) [Compound 3f, 1’-(3-Phenylpropyl)-3,4-dihydrospiro[benzo[h]chromene-2,4’-piperidin]-4-ol], the solubility in series [1] (aqueous medium at pH 2.0, pH 2) is not below 80 µM; in series [2] (aqueous medium), not below 80 µM. As to `OC1CC2(CCN(CCc3ccccc3)CC2)Oc2c1ccc1ccccc21` (stereo not shown) [Compound 3d, 1’-Phenethyl-3,4-dihydrospiro[benzo[h]chromene-2,4’-piperidin]-4-ol], the solubility in series [1] (aqueous medium at pH 2.0, pH 2) was 40 to 80 µM (≈ 14.9 to 29.9 µg/mL); in series [2] (aqueous medium) it was 40 to 80 µM (≈ 14.9 to 29.9 µg/mL).

Take `c1ccc2c3c(ccc2c1)CCC1(CCNCC1)O3` [Compound 5a, 3,4-Dihydrospiro[benzo[h]chromene-2,4’-piperidine]]: the solubility lay in the range of 40 to 80 µM (≈ 10.1 to 20.3 µg/mL) in series [1] (aqueous solution, pH 2) and 20 to 40 µM (≈ 5.07 to 10.1 µg/mL) in series [2] (aqueous solution). `O=C1CC2(CCN(CCc3ccccc3)CC2)Oc2c1ccc1ccccc21` [Compound 2d, 1’-Phenethylspiro[benzo[h]chromene-2,4’-piperidin]-4(3H)-one]: the solubility in series [1] (aqueous medium at pH 2.0, pH 2) was not below 80 µM; in series [2] (aqueous medium) it was 40 to 80 µM (≈ 14.9 to 29.7 µg/mL). As for `CCN1CCC2(CC1)CC(O)c1ccc3ccccc3c1O2` (stereo not shown) [Compound 3b, 1’-Ethyl-3,4-dihydrospiro[benzo[h]chromene-2,4’-piperidin]-4-ol], the solubility lay within 20 to 40 µM (≈ 5.95 to 11.9 µg/mL) in series [1] (aqueous solution, pH 2) and 20 to 40 µM (≈ 5.95 to 11.9 µg/mL) in series [2] (aqueous solution). As for `OC1CC2(CCN(CCC3CCCCC3)CC2)Oc2c1ccc1ccccc21` (stereo not shown) [Compound 3e, 1’-(2-Cyclohexylethyl)-3,4-dihydrospiro[benzo[h]chromene-2,4’-piperidin]-4-ol], the EC50 in series [4] (Plasmodium falciparum, DD2, read-out: Dd2 EC50, chloroquine-resistant Dd2 strain) came to 0.32 µM. Besides, the solubility in series [1] (aqueous solution, pH 2) fell in the range of 40 to 80 µM (≈ 15.2 to 30.4 µg/mL); in series [2] (aqueous solution) it was 20 to 40 µM (≈ 7.59 to 15.2 µg/mL). In the case of `O=C1CC2(CCN(CCCc3ccccc3)CC2)Oc2c1ccc1ccccc21` [Compound 2f, 1’-(3-Phenylpropyl)spiro[benzo[h]chromene-2,4’-piperidin]-4(3H)-one], the solubility in series [1] (aqueous medium at pH 2.0, pH 2) lay in the range of 40 to 80 µM (≈ 15.4 to 30.8 µg/mL); in series [2] (aqueous medium) it was 20 to 40 µM (≈ 7.71 to 15.4 µg/mL). In series [2] (aqueous solution), `O=C1CC2(CCN(CCc3ccc(F)c(F)c3)CC2)Oc2c1ccc1ccccc21` [Compound 2h, 1’-(3,4-Difluorophenethyl)spiro[benzo[h]chromene-2,4’-piperidin]-4(3H)-one] came in with a solubility of 10 to 20 µM (≈ 4.07 to 8.15 µg/mL). Consider `OC1CC2(CCNCC2)Oc2c1ccc1ccccc21` (stereo not shown) [Compound 3a, 3,4-Dihydrospiro[benzo[h]chromene-2,4’-piperidin]-4-ol], for which the solubility in series [1] (aqueous solution, pH 2) was 40 to 80 µM (≈ 10.8 to 21.5 µg/mL). In series [3], this molecule displayed a Selectivity of more than 54.5. On to `O=C(CN1CCC2(CC1)CC(=O)c1ccc3ccccc3c1O2)c1ccc(F)c(F)c1` [Compound 2g, 1’-(2-(3,4-Difluorophenyl)-2-oxoethyl)spiro[benzo[h]chromene-2,4’-piperidin]-4(3H)-one], for which the solubility fell in the range of 40 to 80 µM (≈ 16.9 to 33.7 µg/mL) in series [1] (aqueous solution, pH 2) and 40 to 80 µM (≈ 16.9 to 33.7 µg/mL) in series [2] (aqueous solution).

Regarding “1-(3,4-Difluorophenyl)-2-(1,4-dihydro-2H-spiro[phenanthrene-3,4’-piperidin]-1’-yl)ethan-1-one [Compound 5g]”, the EC50 in series [4] (read-out: Dd2 EC50, chloroquine-resistant Dd2 strain) is more than 2.5 µM; in series [3] (HepG2 cells, 48 h incubation, MTS, n = 3) it was more than 20 µM. In addition, the “Solubility pH 6.5” value in series [2] (pH 6.5, Table 6) is given as “^*** (For 20 μM < solubility ≤ 40 μM)”. As to `O=C(Cc1ccc(F)c(F)c1)N1CCC2(CCc3ccc4ccccc4c3O2)CC1` [Compound 5j, 2-(3,4-Difluorophenyl)-1-(3,4-dihydrospiro[benzo[h]chromene-2,4’-piperidin]-1’ yl)ethanone], in series [4], the “antimalarial activity / potency (in words)” value was “completely lost”. For `O=C1CC2(CCN(CCC3CCCCC3)CC2)Oc2c1ccc1ccccc21` [Compound 2e, 1’-(2-Cyclohexylethyl)spiro[benzo[h]chromene-2,4’-piperidin]-4(3H)-one], the solubility in series [1] (aqueous solution, pH 2) was 20 to 40 µM (≈ 7.55 to 15.1 µg/mL); in series [2] (aqueous solution), 10 to 20 µM (≈ 3.78 to 7.55 µg/mL). The same molecule yielded a Selectivity in series [3] of more than 30.

Turning to `O=C(CN1CCC2(CC1)CC(O)c1ccc3ccccc3c1O2)c1ccc(F)c(F)c1` (stereo not shown) [Compound 3g, 1-(3,4-Difluorophenyl)-2-(4-hydroxy-3,4-dihydrospiro[benzo[h]chromene-2,4’-piperidin]-1’yl)ethanone], the solubility in series [1] (aqueous solution, pH 2) is 20 to 40 µM (≈ 8.47 to 16.9 µg/mL); in series [2] (aqueous solution), 20 to 40 µM (≈ 8.47 to 16.9 µg/mL).

`c1ccc2c3c(ccc2c1)CCC1(CCN(CCC2CCCCC2)CC1)O3` [Compound 5e, 1’-(2-Cyclohexylethyl)-3,4-dihydrospiro[benzo[h]chromene-2,4’-piperidine]] showed a solubility in series [1] (aqueous solution, pH 2) of 40 to 80 µM (≈ 14.5 to 29.1 µg/mL).
